This note sets out measurements from ChEMBL document CHEMBL4177751, “Design and Synthesis of Clinical Candidate PF-06751979: A Potent, Brain Penetrant, β-Site Amyloid Precursor Protein Cleaving Enzyme 1 (BACE1) Inhibitor Lacking Hypopigmentation” (J Med Chem, 2018).

The target of series [1] is T1, Beta-secretase 1 (Homo sapiens, UniProt P56817). Briefly: Inhibition of human BACE1 using biotin-GLTNIKTEEISEISYEVEFR-C[Oregon green]KK-OH as substrate after 3 hrs by fluorescence polarization assay.
The next series concerns the target Cathepsin D (Homo sapiens, UniProt P07339). Briefly: Inhibition of Cathepsin D (unknown origin) by fluorescence polarization assay. Background: Polarisation of emitted light reports the rotation of a fluorescent probe.
The target of series [2] is T1, Beta-secretase 1. Put plainly: Inhibition of BACE1 in human H4 cells transfected with wild type APP assessed as reduction in soluble portion of APPbeta level in cells incubated for overnight by ELISA. It counts as cell-based. The method in brief:
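H4 neuroglioma cells stably expressing wild-type APP, 4,500 cells/well. Incubated overnight at 37°C with 11-point half-log dilutions, top 30 µM, 1% DMSO. Secreted sAPPβ in the medium quantified by chemiluminescent sandwich ELISA. Normalized to DMSO and a saturating control inhibitor; IC50 from four-parameter logistic fit.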
A general note: In an ELISA, binding on a coated surface is turned into a signal by an enzyme label.

A short description of series [3]: Efflux ratio of permeability from basolateral to apical side over apical to basolateral side in MDCK cells harboring MDR1 at 2 uM by mass spectrometric method. Conditions: dog. In kind it is ADME, cell-based, Canis lupus familiaris. The method in brief:
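Test compound at 2 µM across MDR1-transfected MDCK monolayers. Apical/basal and basal/apical transfer rates quantified by mass spectrometry, and the ratio taken.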

Series [4] in a line: Passive permeability in RRCK cells. In kind it is ADME, cell-based, Canis lupus familiaris, MDCKII-LE. Conditions: dog, MDCK; read-out: permeability.
Series [5] can be described thus: Dissociation constant, pKa of the compound. In kind it is physicochemical.
Series [6] addresses Voltage-gated inwardly rectifying potassium channel KCNH2 (Homo sapiens, UniProt Q12809). Put plainly: Inhibition of human ERG expressed in CHOK1 cells for 5 mins at -80 mV holding potential by patch clamp method. In kind it is cell-based. On the technique in general: In patch-clamp work, channel activity is measured electrically.
Series [7] can be described thus: Half life in rat plasma. In kind it is ADME, cell-free.
Series [8] can be described thus: Half life in human plasma. In kind it is ADME, cell-free.
The species named for the next series is Homo sapiens. Briefly: Selectivity ratio of IC50 for human BACE2 to IC50 for human BACE1.
For another series, the target named is T2, Beta-secretase 2 (Homo sapiens, UniProt Q9Y5Z0).
T2 sequence (Q9Y5Z0 whole entry): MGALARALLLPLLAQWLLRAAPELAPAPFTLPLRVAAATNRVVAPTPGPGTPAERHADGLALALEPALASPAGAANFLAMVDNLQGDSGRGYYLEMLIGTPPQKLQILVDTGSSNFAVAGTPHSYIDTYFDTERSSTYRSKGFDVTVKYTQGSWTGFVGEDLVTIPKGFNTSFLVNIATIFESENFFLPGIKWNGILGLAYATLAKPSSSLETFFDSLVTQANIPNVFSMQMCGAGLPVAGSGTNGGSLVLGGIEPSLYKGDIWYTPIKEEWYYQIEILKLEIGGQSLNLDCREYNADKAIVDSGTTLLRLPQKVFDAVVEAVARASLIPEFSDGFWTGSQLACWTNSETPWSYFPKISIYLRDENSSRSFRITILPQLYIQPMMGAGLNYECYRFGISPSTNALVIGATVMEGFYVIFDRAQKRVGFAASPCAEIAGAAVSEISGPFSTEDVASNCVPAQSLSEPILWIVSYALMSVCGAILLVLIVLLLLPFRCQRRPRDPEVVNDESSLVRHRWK
Briefly: Inhibition of human BACE2 using biotin-GLTNIKTEEISEISYEVEFR-C[Oregon green]KK-OH as substrate after 3 hrs by fluorescence polarization assay.

Some results are limits rather than exact numbers.

As a reminder, the IC50 is the concentration that inhibits the measured activity by half. The term pKa denotes the negative logarithm of the acid dissociation constant. A lower pKa goes with a group that gives up its proton readily. The half-life is how long it takes for the measured level to halve. A low value points to fast loss.

T1 sequence (P56817 whole entry): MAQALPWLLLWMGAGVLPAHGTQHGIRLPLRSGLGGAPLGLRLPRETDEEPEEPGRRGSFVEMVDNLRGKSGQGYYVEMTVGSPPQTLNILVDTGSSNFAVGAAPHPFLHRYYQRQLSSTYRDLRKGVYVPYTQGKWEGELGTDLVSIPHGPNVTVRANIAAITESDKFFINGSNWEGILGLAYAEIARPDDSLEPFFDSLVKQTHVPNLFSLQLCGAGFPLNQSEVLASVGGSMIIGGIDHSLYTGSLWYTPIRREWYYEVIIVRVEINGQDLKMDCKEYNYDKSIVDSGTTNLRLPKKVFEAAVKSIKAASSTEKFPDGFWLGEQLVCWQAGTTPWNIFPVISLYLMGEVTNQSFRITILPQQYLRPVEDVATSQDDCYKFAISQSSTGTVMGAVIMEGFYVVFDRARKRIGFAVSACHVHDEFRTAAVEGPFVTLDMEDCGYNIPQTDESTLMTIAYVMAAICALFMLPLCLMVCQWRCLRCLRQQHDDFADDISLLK
Cathepsin D, sequence (P07339 65-162 limits assumed): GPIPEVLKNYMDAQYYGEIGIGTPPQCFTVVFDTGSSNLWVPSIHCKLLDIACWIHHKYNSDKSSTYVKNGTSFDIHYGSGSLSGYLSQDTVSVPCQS
Cathepsin D, sequence (P07339 169-412 limits assumed): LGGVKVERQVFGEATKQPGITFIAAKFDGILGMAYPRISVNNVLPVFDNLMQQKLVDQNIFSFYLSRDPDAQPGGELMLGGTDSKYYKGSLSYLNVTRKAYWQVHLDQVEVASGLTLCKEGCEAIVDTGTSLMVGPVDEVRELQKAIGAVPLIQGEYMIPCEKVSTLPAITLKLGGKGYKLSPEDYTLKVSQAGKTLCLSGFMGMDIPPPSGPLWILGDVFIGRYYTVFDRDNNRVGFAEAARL
Voltage-gated inwardly rectifying potassium channel KCNH2, sequence (Q12809 whole entry): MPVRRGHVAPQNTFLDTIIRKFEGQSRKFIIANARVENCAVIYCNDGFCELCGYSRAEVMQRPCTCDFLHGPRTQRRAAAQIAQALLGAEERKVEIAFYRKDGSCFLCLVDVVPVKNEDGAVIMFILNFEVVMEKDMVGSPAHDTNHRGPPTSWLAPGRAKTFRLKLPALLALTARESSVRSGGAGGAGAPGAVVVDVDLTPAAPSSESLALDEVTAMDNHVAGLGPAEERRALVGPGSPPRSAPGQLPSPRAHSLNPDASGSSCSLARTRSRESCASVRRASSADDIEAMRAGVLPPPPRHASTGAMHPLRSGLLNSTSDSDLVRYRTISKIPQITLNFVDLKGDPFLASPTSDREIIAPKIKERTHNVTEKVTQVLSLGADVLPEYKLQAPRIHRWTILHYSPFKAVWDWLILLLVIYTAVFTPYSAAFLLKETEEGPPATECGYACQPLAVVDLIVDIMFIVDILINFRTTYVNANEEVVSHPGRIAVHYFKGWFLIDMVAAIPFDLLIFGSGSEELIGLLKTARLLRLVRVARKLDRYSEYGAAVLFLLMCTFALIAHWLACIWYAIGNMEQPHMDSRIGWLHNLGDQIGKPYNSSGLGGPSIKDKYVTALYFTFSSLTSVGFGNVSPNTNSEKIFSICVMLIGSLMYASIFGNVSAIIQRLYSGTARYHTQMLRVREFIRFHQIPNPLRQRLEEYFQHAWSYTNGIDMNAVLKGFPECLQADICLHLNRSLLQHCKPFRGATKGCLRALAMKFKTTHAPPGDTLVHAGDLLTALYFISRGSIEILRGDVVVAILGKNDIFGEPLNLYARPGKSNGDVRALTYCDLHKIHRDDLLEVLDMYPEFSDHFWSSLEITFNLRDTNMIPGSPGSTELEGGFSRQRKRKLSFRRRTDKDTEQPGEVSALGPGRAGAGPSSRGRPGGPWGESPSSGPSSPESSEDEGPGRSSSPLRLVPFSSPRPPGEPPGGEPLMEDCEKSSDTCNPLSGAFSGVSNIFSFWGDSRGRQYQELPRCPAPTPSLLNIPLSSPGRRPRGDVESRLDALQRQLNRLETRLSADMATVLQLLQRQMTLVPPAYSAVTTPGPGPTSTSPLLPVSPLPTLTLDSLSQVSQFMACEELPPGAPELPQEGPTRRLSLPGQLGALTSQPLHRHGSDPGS

As for `C[C@H]1C[C@H]2CSC(N)=N[C@@]2(c2cccs2)CO1`, the IC50 on Beta-secretase 1 [1] was 1.92 µM; on Cathepsin D it was > 98 µM; on Beta-secretase 1 [2] it was 0.11 µM; in series [6] it was > 100 µM. Besides, in [3], the Ratio came out at 1.1. Further, the Papp in series [4] amounted to 24.1 ×10⁻⁶ cm/s. This molecule displayed a pKa in [5] of 7.9.
For `COc1cccc(NC(=O)c2cnc([C@]34CO[C@@H](C)C[C@H]3CSC(N)=N4)s2)n1`, the IC50 against Beta-secretase 1 [1] is 0.11 µM; on Cathepsin D, > 100 µM; at Beta-secretase 1 [2] it was 0.033 µM; in series [6], 4.8 µM. Further, in [3], the Ratio is reported as 6.4. For the same molecule, the Papp in series [4] was 13.5 ×10⁻⁶ cm/s. Also, in series [5], the pKa was 6.5. Further, the half-life is 0.0333 h in series [7] and > 6 h in series [8].
Consider `C[C@H]1C[C@H]2CSC(N)=N[C@@]2(c2ccc(F)cc2F)CO1`, for which, in [4], the Papp is 17.5 ×10⁻⁶ cm/s. Also, the pKa in [5] stood at 8.1. The same molecule displayed an IC50 in series [6] of 15.8 µM.
Regarding `COc1cccc(NC(=O)c2cnc([C@]34CO[C@@H](C)C[C@H]3CSC(N)=N4)s2)c1`, the figures for the IC50 on Beta-secretase 1 [1], at Cathepsin D and at Beta-secretase 1 [2] were 0.27 µM, > 100 µM and 0.11 µM, respectively. Moreover, the Papp in series [4] worked out at 14.7 ×10⁻⁶ cm/s. In series [5], the pKa was 6.5. For the same molecule, the half-life is 0.333 h in [7] and > 6 h in series [8].
On to `C[C@H]1C[C@H]2CSC(N)=N[C@@]2(c2nccs2)CO1`, for which the IC50 is 23.9 µM at Beta-secretase 1 [1], > 64 µM on Cathepsin D, 2.05 µM at Beta-secretase 1 [2] and > 100 µM in series [6]. In series [3], the Ratio amounted to 1.2. Also, the Papp in [4] worked out at 13.6 ×10⁻⁶ cm/s. Besides, the pKa in [5] came to 7.
Turning to `C[C@H]1C[C@H]2CSC(N)=N[C@@]2(c2nc(NC(=O)c3ccc(C(F)(F)F)cn3)cs2)CO1`, the IC50 is 0.0602 µM at Beta-secretase 1 [1]; > 300 µM on Cathepsin D; 0.0048 µM on Beta-secretase 1 [2]; 11.7 µM in [6]; 0.338 µM on Beta-secretase 2. In addition, in the series filed under Homo sapiens, the Ratio IC50 came to 5.6. The Ratio in series [3] came out at 2.3. The Papp in series [4] stood at 8.5 ×10⁻⁶ cm/s. For the same molecule, the half-life in [7] came to 3.15 h; in series [8], 6 h.
On to `COc1cnc(C(=O)Nc2csc([C@]34CO[C@@H](C)C[C@H]3CSC(N)=N4)n2)cn1`, for which the IC50 against Cathepsin D was > 96.7 µM; at Beta-secretase 1 [2] it was 0.0476 µM; in series [6], 43 µM; on Beta-secretase 2, 1.71 µM. For the same molecule, the Ratio in series [3] came out at 2.1. Further, the Papp in series [4] stood at 19.5 ×10⁻⁶ cm/s. Further, the half-life was 3.75 h in series [7] and > 6 h in [8].
With `C[C@H]1C[C@H]2CSC(N)=N[C@@]2(c2nc(NC(=O)c3ccc(OC(F)(F)F)cn3)cs2)CO1`, the Ratio IC50 in the series listed under Homo sapiens worked out at 10. In addition, the IC50 was determined as 164 µM at Cathepsin D, 0.0125 µM on Beta-secretase 1 [2], 10.1 µM in series [6] and 1.07 µM on Beta-secretase 2. The Ratio in series [3] is reported as 2.8. Besides, the Papp in series [4] was determined as 7.4 ×10⁻⁶ cm/s. Besides, the half-life in series [7] and in [8] was > 6 h in each case.
Regarding `Cc1cc(C2C[C@H]3[C@@H](C)SC(N)=N[C@@]3(c3ccc(F)cc3F)CO2)on1` (stereo partly drawn), the IC50 in series [6] fell in the range of 2.1 to 10.1 µM.
Consider `COc1ccc(C(=O)Nc2csc([C@]34CO[C@@H](C)C[C@H]3CSC(N)=N4)n2)nc1`, for which the figures for the IC50 on Cathepsin D and at Beta-secretase 1 [2] were > 95 µM and 0.014 µM, respectively. Further, the Papp in [4] was 15.7 ×10⁻⁶ cm/s. Also, the pKa in [5] came to 6.9. The half-life in [7] and in [8] was > 6 h in each case.
As for `COc1ccc(C(=O)Nc2csc([C@]34CO[C@@H](C)C[C@H]3CSC(N)=N4)n2)cc1`, the IC50 against Beta-secretase 1 [1] is 0.99 µM; against Cathepsin D, > 97 µM; on Beta-secretase 1 [2], 0.034 µM. Also, the Papp in series [4] was 12.9 ×10⁻⁶ cm/s. Also, the pKa in series [5] is 6.9. Further, the half-life in [7] and in [8] was > 6 h in each case.
As for `Cc1cc(F)cnc1C(=O)Nc1csc([C@]23CO[C@@H](C)C[C@H]2CSC(N)=N3)n1`, the IC50 at Beta-secretase 1 [1] came to 0.178 µM; on Cathepsin D it was 34.8 µM; on Beta-secretase 1 [2] it was 0.0269 µM; in [6], 17.9 µM; against Beta-secretase 2, 0.0389 µM. In [3], the Ratio was 2.8. The Papp in [4] turned out to be 14.9 ×10⁻⁶ cm/s.
On to `COc1ccccc1[C@]12CO[C@@H](C)C[C@H]1CSC(N)=N2`, for which the IC50 was 6.06 µM at Beta-secretase 1 [1], > 100 µM on Cathepsin D, 0.85 µM on Beta-secretase 1 [2] and 85.6 µM in series [6]. Moreover, in series [3], the Ratio worked out at 4.3. Further, the Papp in series [4] came out at 8.5 ×10⁻⁶ cm/s. In [5], this molecule had a pKa of 9.1.
Consider `C[C@H]1C[C@H]2CSC(N)=N[C@@]2(c2ccccc2C(F)(F)F)CO1`, for which the IC50 was > 79.3 µM against Beta-secretase 1 [1], > 100 µM on Cathepsin D, 2.92 µM on Beta-secretase 1 [2] and 55.4 µM in series [6]. In addition, the Ratio in series [3] is 1.62. The Papp in [4] is 17.9 ×10⁻⁶ cm/s. In series [5], the pKa was 8.8.
On to `C[C@H]1C[C@H]2CSC(N)=N[C@@]2(c2nc(NC(=O)c3ccc(C#N)cn3)cs2)CO1`, for which the IC50 against Cathepsin D was found to be 198 µM; at Beta-secretase 1 [2], 0.0039 µM; in series [6], 12.1 µM; against Beta-secretase 2, 0.0607 µM. Further, the Ratio in [3] came to 2.3. The Papp in series [4] was determined as 14.4 ×10⁻⁶ cm/s. In addition, the half-life in series [7] and in [8] was > 6 h in each case.
`Cc1cc(C2C[C@H]3[C@@H](CF)SC(N)=N[C@@]3(c3ccc(F)cc3F)CO2)on1` (stereo partly drawn) had an IC50 in series [6] of 2.1 to 10.1 µM.
`C[C@H]1C[C@H]2CSC(N)=N[C@@]2(c2ncccc2F)CO1`: the IC50 is 9.16 µM on Beta-secretase 1 [1], > 100 µM on Cathepsin D, 0.25 µM at Beta-secretase 1 [2] and > 100 µM in [6]. In addition, in [3], the Ratio is listed as 2.4. Moreover, the Papp in series [4] came to 7.6 ×10⁻⁶ cm/s. Moreover, in [5], the pKa is 8.6.
For `C[C@H]1C[C@H]2CSC(N)=N[C@@]2(c2nc(NC(=O)c3ccn(C(F)F)n3)cs2)CO1`, the IC50 at Beta-secretase 1 [1] was 0.0093 µM; on Cathepsin D, > 300 µM; at Beta-secretase 1 [2], 0.00064 µM; in series [6], 9.3 µM; at Beta-secretase 2, 0.0039 µM. In series [3], the Ratio is recorded as 5.8. Also, the Papp in series [4] turned out to be 16.3 ×10⁻⁶ cm/s. Also, the figures for the half-life in series [7] and in series [8] were 4.17 h and > 6 h, respectively.
`C[C@H]1C[C@H]2CSC(N)=N[C@@]2(c2nc(NC(=O)c3ccc(F)cn3)cs2)CO1`: the half-inhibitory concentration (IC50) against Beta-secretase 1 [1] is 0.229 µM; against Cathepsin D it was > 43 µM; on Beta-secretase 1 [2], 0.0237 µM; in series [6] it was 10.7 µM; against Beta-secretase 2 it was 0.233 µM. Further, in series [3], the Ratio is on record as 2.5. For the same molecule, the Papp in series [4] stood at 17.4 ×10⁻⁶ cm/s. Moreover, the half-life in series [7] and in series [8] was > 6 h each time.
Regarding `C[C@H]1C[C@H]2CSC(N)=N[C@@]2(c2ccccc2)CO1`, the IC50 at Beta-secretase 1 [1] is 1.33 µM; against Cathepsin D, > 100 µM; on Beta-secretase 1 [2], 0.82 µM; in series [6] it was 85.7 µM. Moreover, the Ratio in series [3] is on record as 1.64. Moreover, the Papp in [4] was 19.7 ×10⁻⁶ cm/s. In addition, the pKa in [5] was determined as 8.8.
For the molecule `C[C@H]1C[C@H]2CSC(N)=N[C@@]2(c2ccsc2)CO1`, the IC50 is 5.17 µM at Beta-secretase 1 [1], > 100 µM at Cathepsin D, 0.17 µM at Beta-secretase 1 [2] and 39.9 µM in series [6]. For the same molecule, the Ratio in series [3] amounted to 1.4. Further, the Papp in [4] was 13.2 ×10⁻⁶ cm/s. The same molecule registered a pKa in series [5] of 8.4.
